ChEMBL document CHEMBL5678815 (Clin Cancer Res, 2017)
The source made the active and inactive calls. The rule behind the calls is not given here.

Tests used:
[1] = target: RAC-alpha serine/threonine-protein kinase (Homo sapiens) (UniProt P31749); assay: Inhibition of human AKT1 assessed as remaining activity at 1 uM by ATP-competition binding assay relative to control
Summary of the method: (§1)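 KINOMEscan ATP-site-dependent competition binding panel of 395 human kinases, with compound tested at 1 μM. Binding is reported as remaining signal relative to control.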

[2] = target: 5'-AMP-activated protein kinase catalytic subunit alpha-2 (Homo sapiens) (UniProt P54646); assay: Inhibition of human AMPK-alpha2 assessed as remaining activity at 1 uM by ATP-competition binding assay relative to control; summary of the method: as §1
5'-AMP-activated protein kinase catalytic subunit alpha-2 (Homo sapiens), sequence (P54646 whole entry, looked up): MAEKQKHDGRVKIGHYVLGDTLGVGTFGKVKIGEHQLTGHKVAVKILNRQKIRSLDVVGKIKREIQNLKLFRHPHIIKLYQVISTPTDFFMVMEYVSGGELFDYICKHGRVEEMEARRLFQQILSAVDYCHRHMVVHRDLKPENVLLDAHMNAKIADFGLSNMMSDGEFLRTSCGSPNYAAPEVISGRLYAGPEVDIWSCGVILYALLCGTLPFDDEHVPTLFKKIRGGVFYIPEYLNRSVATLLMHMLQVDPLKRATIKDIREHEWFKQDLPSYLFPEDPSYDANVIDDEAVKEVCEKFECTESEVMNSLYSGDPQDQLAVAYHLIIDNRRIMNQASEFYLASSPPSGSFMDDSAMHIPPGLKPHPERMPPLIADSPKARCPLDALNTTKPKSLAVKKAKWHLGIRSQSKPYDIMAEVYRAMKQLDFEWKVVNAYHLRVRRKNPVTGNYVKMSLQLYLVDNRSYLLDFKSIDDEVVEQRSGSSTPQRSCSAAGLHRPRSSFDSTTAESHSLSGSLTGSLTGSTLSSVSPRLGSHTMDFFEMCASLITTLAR

[3] = test system: Serine/threonine-protein kinase B-raf (Homo sapiens), P15056 [V600E]; assay: Inhibition of human BRAF V600E mutant assessed as remaining activity at 1 uM by ATP-competition binding assay relative to control; summary of the method: as §1
[4] = target: Protein-tyrosine kinase 6 (Homo sapiens) (UniProt Q13882); assay: Inhibition of human BRK assessed as remaining activity at 1 uM by ATP-competition binding assay relative to control; summary of the method: as §1
Protein-tyrosine kinase 6 (Homo sapiens), sequence (Q13882 whole entry, looked up): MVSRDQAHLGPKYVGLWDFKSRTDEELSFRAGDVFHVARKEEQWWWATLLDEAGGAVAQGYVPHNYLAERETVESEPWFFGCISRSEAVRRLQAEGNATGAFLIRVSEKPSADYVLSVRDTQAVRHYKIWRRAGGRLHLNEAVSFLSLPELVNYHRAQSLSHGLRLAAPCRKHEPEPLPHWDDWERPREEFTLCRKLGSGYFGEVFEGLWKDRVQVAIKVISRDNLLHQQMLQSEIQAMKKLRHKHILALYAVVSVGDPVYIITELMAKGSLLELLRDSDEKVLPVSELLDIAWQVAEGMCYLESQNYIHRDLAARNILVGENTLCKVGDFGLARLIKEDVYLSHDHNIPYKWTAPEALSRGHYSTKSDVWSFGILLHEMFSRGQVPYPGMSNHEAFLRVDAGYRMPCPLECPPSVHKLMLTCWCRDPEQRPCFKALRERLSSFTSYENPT

[5] = target: Calcium/calmodulin-dependent protein kinase type II subunit gamma (Homo sapiens) (UniProt Q13555); assay: Inhibition of human CAMK2G assessed as remaining activity at 1 uM by ATP-competition binding assay relative to control; summary of the method: as §1
[6] = target: Epidermal growth factor receptor (Homo sapiens) (UniProt P00533); assay: Inhibition of human EGFR assessed as remaining activity at 1 uM by ATP-competition binding assay relative to control; summary of the method: as §1
[7] = target: Ephrin type-B receptor 2 (Homo sapiens) (UniProt P29323); assay: Inhibition of human EPHB2 assessed as remaining activity at 1 uM by ATP-competition binding assay relative to control
Ephrin type-B receptor 2 (Homo sapiens), sequence (P29323 whole entry): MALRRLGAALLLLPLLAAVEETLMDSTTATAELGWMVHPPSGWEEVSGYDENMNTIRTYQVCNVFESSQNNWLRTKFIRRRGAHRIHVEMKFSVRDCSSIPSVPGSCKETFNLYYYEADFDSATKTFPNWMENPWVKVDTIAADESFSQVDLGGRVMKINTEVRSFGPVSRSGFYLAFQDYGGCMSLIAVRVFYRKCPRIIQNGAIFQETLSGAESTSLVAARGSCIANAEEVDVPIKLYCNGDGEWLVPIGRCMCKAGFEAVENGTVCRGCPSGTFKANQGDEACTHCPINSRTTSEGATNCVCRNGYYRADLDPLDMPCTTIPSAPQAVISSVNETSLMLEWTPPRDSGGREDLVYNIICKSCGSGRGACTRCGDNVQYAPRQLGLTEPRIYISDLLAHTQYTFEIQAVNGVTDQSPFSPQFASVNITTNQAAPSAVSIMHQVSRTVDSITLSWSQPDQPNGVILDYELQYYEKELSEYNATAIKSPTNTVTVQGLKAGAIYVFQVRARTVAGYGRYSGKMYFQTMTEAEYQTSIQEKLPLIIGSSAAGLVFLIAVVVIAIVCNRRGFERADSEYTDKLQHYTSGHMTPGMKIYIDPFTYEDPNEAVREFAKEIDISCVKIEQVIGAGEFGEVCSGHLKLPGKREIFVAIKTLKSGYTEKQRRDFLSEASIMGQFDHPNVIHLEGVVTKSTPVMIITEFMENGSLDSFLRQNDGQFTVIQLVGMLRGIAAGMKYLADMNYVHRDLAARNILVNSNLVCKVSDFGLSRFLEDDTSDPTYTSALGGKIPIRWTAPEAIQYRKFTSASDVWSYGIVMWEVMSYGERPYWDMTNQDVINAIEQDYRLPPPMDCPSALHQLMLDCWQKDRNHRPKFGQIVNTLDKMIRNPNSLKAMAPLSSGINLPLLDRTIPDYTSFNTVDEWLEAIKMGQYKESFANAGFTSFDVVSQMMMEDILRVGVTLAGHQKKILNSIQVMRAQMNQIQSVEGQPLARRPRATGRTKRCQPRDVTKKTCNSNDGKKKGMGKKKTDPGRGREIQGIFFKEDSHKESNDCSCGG
Summary of the method: (§2)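 Single-point profiling at 1μM in an ATP-site-dependent competition binding assay across a panel of 395 human kinases, including mutant forms. The read-out is kinase binding signal in the presence of test agent, expressed as inhibition relative to the control signal. This screen assessed noncovalent binding interactions.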

[8] = target: Fibroblast growth factor receptor 3 (Homo sapiens) (UniProt P22607); assay: Inhibition of human FGFR3 assessed as remaining activity at 1 uM by ATP-competition binding assay relative to control; summary of the method: as §2
[9] = target: Homeodomain-interacting protein kinase 1 (Homo sapiens) (UniProt Q86Z02); assay: Inhibition of human HIPK1 assessed as remaining activity at 1 uM by ATP-competition binding assay relative to control; summary of the method: as §2
[10] = target: LIM domain kinase 1 (Homo sapiens) (UniProt P53667); assay: Inhibition of human LIMK1 assessed as remaining activity at 1 uM by ATP-competition binding assay relative to control; summary of the method: as §2
[11] = target: Leukocyte tyrosine kinase receptor (Homo sapiens) (UniProt P29376); assay: Inhibition of human LTK assessed as remaining activity at 1 uM by ATP-competition binding assay relative to control; summary of the method: as §2
[12] = target: Serine/threonine-protein kinase Nek7 (Homo sapiens) (UniProt Q8TDX7); assay: Inhibition of human NEK7 assessed as remaining activity at 1 uM by ATP-competition binding assay relative to control; summary of the method: as §2
Serine/threonine-protein kinase Nek7 (Homo sapiens), sequence (Q8TDX7 whole entry, looked up): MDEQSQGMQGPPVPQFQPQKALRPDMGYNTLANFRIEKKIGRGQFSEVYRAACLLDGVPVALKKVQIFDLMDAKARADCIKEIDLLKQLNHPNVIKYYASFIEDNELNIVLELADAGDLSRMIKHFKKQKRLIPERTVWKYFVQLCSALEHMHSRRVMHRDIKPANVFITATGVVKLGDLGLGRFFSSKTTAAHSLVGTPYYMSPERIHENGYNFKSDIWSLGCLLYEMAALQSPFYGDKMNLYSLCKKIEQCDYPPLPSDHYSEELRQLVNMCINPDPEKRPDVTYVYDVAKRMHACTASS

[13] = target: Mitogen-activated protein kinase 14 (Homo sapiens) (UniProt Q16539); assay: Inhibition of human P38alpha assessed as remaining activity at 1 uM by ATP-competition binding assay relative to control; summary of the method: as §2
Mitogen-activated protein kinase 14 (Homo sapiens), sequence (Q16539 whole entry): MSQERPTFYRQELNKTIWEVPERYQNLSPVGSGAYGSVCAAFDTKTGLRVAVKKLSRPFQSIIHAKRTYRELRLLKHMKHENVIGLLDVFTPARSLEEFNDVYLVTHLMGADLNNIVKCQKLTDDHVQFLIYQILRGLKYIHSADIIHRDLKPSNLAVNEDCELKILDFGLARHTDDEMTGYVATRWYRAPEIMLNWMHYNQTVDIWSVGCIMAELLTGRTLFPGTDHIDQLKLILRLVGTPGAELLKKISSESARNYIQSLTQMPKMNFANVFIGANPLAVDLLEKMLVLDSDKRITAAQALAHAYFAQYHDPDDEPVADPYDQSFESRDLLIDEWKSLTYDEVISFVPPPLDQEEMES

[14] = target: Serine/threonine-protein kinase PAK 1 (Homo sapiens) (UniProt Q13153); assay: Inhibition of human PAK1 assessed as remaining activity at 1 uM by ATP-competition binding assay relative to control; summary of the method: as §2
[15] = target: Serine/threonine-protein kinase PAK 4 (Homo sapiens) (UniProt O96013); assay: Inhibition of human PAK4 assessed as remaining activity at 1 uM by ATP-competition binding assay relative to control; summary of the method: as §2
[16] = target: cAMP-dependent protein kinase catalytic subunit alpha (Homo sapiens) (UniProt P17612); assay: Inhibition of human PKAC-alpha assessed as remaining activity at 1 uM by ATP-competition binding assay relative to control
Summary of the method: (§3)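 Single-concentration (1 μM) screen in an ATP-site-dependent competition binding assay (KINOMEscan, outsourced) covering 395 human kinases, mutants included. Non-covalent binding was read as the remaining signal relative to the control signal.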

[17] = target: RAF proto-oncogene serine/threonine-protein kinase (Homo sapiens) (UniProt P04049); assay: Inhibition of human RAF1 assessed as remaining activity at 1 uM by ATP-competition binding assay relative to control; summary of the method: as §3
RAF proto-oncogene serine/threonine-protein kinase (Homo sapiens), sequence (P04049 whole entry): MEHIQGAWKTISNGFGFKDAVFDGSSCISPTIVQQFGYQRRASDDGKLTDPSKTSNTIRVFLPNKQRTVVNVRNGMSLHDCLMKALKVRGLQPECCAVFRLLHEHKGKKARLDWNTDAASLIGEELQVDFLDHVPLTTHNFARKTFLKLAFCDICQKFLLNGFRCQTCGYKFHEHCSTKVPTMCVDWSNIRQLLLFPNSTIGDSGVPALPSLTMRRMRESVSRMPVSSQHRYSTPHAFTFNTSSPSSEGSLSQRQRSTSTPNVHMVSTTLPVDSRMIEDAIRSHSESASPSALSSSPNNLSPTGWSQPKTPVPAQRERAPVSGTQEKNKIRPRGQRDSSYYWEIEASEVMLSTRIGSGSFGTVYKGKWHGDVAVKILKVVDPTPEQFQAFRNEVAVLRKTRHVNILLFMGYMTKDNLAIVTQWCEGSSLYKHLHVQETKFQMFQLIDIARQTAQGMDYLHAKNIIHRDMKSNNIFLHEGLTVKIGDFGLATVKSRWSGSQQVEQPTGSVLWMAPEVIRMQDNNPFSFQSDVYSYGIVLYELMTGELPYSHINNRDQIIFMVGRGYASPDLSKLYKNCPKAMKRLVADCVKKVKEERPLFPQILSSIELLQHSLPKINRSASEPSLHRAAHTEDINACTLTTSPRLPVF

[18] = target: Ribosomal protein S6 kinase alpha-4 (Homo sapiens) (UniProt O75676); assay: Inhibition of human RPS6KA4 assessed as remaining activity at 1 uM by ATP-competition binding assay relative to control; summary of the method: as §3
Ribosomal protein S6 kinase alpha-4 (Homo sapiens), sequence (O75676 whole entry, looked up): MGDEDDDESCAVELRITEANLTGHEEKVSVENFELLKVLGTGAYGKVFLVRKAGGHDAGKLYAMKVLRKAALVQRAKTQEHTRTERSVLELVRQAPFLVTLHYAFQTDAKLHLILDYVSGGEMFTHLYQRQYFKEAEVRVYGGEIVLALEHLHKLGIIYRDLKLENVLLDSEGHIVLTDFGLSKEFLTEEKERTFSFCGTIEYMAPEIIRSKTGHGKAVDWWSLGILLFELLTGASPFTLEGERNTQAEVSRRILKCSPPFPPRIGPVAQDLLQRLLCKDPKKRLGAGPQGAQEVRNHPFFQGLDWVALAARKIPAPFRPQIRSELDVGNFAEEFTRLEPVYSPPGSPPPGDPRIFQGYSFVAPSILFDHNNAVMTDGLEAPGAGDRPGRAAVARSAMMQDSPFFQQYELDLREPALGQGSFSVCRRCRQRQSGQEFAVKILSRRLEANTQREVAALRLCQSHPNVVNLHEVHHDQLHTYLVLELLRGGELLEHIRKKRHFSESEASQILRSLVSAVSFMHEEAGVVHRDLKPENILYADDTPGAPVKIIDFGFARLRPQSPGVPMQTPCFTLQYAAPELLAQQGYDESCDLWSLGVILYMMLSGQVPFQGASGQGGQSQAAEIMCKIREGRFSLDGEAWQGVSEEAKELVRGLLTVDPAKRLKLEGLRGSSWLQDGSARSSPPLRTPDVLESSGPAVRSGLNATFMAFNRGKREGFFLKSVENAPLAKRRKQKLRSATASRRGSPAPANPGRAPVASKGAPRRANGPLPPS

[19] = target: SRSF protein kinase 3 (Homo sapiens) (UniProt Q9UPE1); assay: Inhibition of human SRPK3 assessed as remaining activity at 1 uM by ATP-competition binding assay relative to control; summary of the method: as §3
[20] = target: cGMP-dependent protein kinase 2 (Homo sapiens) (UniProt Q13237); assay: Inhibition of human PRKG2 assessed as remaining activity at 1 uM by ATP-competition binding assay relative to control; summary of the method: as §3
cGMP-dependent protein kinase 2 (Homo sapiens), sequence (Q13237 whole entry): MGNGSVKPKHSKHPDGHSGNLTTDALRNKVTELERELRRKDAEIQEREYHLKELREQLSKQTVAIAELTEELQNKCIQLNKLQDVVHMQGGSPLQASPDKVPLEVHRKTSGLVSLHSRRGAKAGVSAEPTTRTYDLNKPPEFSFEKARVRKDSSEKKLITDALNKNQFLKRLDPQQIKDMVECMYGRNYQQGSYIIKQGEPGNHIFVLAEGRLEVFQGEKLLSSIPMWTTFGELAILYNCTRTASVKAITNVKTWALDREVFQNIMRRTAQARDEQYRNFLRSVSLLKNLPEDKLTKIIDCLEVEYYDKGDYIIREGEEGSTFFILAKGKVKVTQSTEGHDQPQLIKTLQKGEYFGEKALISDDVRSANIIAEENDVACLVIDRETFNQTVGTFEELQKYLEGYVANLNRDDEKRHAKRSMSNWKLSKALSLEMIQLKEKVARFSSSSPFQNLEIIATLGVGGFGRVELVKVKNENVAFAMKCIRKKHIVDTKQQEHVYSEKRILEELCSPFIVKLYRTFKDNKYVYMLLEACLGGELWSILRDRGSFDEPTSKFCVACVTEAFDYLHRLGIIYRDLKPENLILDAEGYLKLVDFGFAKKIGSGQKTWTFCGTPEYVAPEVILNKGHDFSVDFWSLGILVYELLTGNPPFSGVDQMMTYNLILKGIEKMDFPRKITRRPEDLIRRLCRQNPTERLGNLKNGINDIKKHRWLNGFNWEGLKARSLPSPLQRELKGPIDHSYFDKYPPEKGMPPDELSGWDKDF

[21] = target: Non-receptor tyrosine-protein kinase TNK1 (Homo sapiens) (UniProt Q13470); assay: Inhibition of human TNK1 assessed as remaining activity at 1 uM by ATP-competition binding assay relative to control; summary of the method: as §3
[22] = target: NT-3 growth factor receptor (Homo sapiens) (UniProt Q16288); assay: Inhibition of human TRKC assessed as remaining activity at 1 uM by ATP-competition binding assay relative to control; summary of the method: as §3
[23] = target: Tyrosine-protein kinase Yes (Homo sapiens) (UniProt P07947); assay: Inhibition of human YES assessed as remaining activity at 1 uM by ATP-competition binding assay relative to control; summary of the method: as §3
[24] = test system: Splenocyte; assay: In vivo inhibition of BCR signaling in female […] mouse assessed as CD69 expression at 1.3 mg/kg, po administered and measured after stimulation with anti-IgM for 18 h by flow cytometry analysis; format: functional, organism-based
Summary of the method: (§4)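 Female C57BL/6 mice (5 per group per dose) were gavaged orally at 0.1–30 mg/kg. At 3 h, splenocytes were stimulated with anti-mouse IgM 10 μg/mL for 18 h at 37°C, 5% CO2. After Fc block, cells were stained for CD19 and CD69 with 7-AAD viability dye; >5,000 gated CD19+ cells acquired by flow cytometry.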

[25] = test system: Splenocyte; assay: In vivo inhibition of BCR signaling in female […] mouse assessed as […] CD69 expression at 1 to 3 mg/kg, po administered and measured after stimulation with anti-IgM for 18 h by flow cytometry analysis; format: functional, organism-based; conditions: dose 1-3 mg/kg; summary of the method: as §4
[26] = Antileukemic activity against human CLL mononuclear cells xenografted NSG mouse assessed as inhibition in cell proliferation measuring by Ki67 expression level at 0.3 to 0.16 mg/ml preadministered with compound via drinking water and measured after 3 weeks by flow cytometry analysis relative to control; format: functional; conditions: dose 0.3-0.16 mg/ml, at 0.16 to 0.3 mg/mL
Summary of the method: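 Primary CLL patient mononuclear cells (1 × 10^8 per mouse) engrafted into NSG mice on day 0 after busulfan priming on day −1. Vehicle or drug was given in drinking water from day −1. Mice were killed 3 weeks after engraftment; spleens homogenized, filtered and RBC-lysed; whole blood collected. Six patients, 2–5 mice per patient; paired t-test per patient.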

Structure (SMILES): CC#CC(=O)N1CCC[C@H]1c1nc(-c2ccc(C(=O)Nc3ccccn3)cc2)c2c(N)nccn12 [ACALABRUTINIB]
- Activity [1]: 93%
- Activity [2]: 84%
- Activity [3]: 44%
- Activity [4]: 79%
- Activity [5]: 84%
- Activity [6]: 75%
- Activity [7]: 69%
- Activity [8]: 87%
- Activity [9]: 90%
- Activity [10]: 13%
- Activity [11]: 86%
- Activity [12]: 80%
- Activity [13]: 84%
- Activity [14]: 87%
- Activity [15]: 88%
- Activity [16]: 77%
- Activity [17]: 77%
- Activity [18]: 90%
- Activity [19]: 93%
- Activity [20]: 95%
- Activity [21]: 90%
- Activity [22]: 99%
- Activity [23]: 83%
- Activity [24]: Active
- Activity [25]: Active
- inhibition (INH) [26]: 50%
